Assay results published in ChEMBL document CHEMBL1926621, “New potent 5-HT(2A) receptor ligands containing an N'-cyanopicolinamidine nucleus: Synthesis and in vitro pharmacological evaluation” (Eur J Med Chem, 2012).

Experiments:
[1] = biological target: T1, 5-hydroxytryptamine receptor 2C (Rattus norvegicus, UniProt P08909); experiment: Displacement of [3H]mesulergine from Sprague-Dawley rat brain cortex serotonin 5-HT2C receptor after 15 mins by liquid scintillation counting in presence of 5-HT2A blocker, spiperone
T1 sequence (P08909 whole entry): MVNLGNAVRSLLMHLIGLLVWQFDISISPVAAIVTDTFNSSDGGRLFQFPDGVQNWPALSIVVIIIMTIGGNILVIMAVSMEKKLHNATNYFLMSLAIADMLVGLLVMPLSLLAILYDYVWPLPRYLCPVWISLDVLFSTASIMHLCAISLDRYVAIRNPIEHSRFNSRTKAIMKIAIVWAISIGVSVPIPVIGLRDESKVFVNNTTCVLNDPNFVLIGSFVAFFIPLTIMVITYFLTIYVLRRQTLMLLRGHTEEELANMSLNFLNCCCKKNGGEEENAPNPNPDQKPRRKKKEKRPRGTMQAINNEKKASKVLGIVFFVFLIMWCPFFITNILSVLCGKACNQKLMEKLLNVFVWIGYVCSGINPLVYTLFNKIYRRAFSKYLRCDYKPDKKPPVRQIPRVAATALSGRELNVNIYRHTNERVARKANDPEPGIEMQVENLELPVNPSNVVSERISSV
Outline: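 Male Sprague-Dawley rat frontal cortex membranes (Tris-HCl/EDTA/MgCl2 pH 7.4, ascorbate, pargyline). 100 nM spiperone in all tubes to block 5-HT2A sites. Mianserin defined nonspecific binding. 15 min at 37 °C, PEI-soaked glass fibre filtration. Six compound concentrations in triplicate. Ki by Cheng-Prusoff.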

[2] = biological target: 5-hydroxytryptamine receptor 2A (Rattus norvegicus, UniProt P14842); experiment: Displacement of [3H]ketanserin from Sprague-Dawley rat brain cortex serotonin 5-HT2A receptor after 15 mins by liquid scintillation counting; conditions: for Ki: read-out: Ki
Sequence of 5-hydroxytryptamine receptor 2A (P14842 whole entry): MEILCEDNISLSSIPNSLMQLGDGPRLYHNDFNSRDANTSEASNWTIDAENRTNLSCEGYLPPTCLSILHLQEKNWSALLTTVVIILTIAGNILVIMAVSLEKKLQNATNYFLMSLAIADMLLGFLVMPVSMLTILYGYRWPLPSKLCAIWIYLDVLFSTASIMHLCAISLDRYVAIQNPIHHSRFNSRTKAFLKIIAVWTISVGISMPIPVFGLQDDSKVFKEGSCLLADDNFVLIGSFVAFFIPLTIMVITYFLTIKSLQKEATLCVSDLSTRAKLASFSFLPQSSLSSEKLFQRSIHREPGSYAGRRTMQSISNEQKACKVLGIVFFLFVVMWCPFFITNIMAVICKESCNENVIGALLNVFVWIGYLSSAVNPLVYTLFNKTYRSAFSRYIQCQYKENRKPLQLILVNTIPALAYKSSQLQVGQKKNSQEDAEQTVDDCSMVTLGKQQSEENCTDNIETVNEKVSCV
Outline: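 Male Sprague-Dawley rat frontal cortex membranes in 50 mM Tris-HCl, 0.5 mM EDTA, 10 mM MgCl2 pH 7.4, with 0.1% ascorbate and pargyline. 0.4 nM [3H]ketanserin, 5 mg wet tissue, 15 min at 37 °C. Filtered on PEI-soaked glass fibre. Six compound concentrations in triplicate. IC50 converted to Ki by Cheng-Prusoff.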

[3] = biological target: T2, 5-hydroxytryptamine receptor 1A (Rattus norvegicus, UniProt P19327); experiment: Displacement of [3H]-8-OH-DPAT from Sprague-Dawley rat brain cortex serotonin 5-HT1A receptor after 30 mins by liquid scintillation counting; conditions: read-out: Ki
T2 sequence (P19327 whole entry): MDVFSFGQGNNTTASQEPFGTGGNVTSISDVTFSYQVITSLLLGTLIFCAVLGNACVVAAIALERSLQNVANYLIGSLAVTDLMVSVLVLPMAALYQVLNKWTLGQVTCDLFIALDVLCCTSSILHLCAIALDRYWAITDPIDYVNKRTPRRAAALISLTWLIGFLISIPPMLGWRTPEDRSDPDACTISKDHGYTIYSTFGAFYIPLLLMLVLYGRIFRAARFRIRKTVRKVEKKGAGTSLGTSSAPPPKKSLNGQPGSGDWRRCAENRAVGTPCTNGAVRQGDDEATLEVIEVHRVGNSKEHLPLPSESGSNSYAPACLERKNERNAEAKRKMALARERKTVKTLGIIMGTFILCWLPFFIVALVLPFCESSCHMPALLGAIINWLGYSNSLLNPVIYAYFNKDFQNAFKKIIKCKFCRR
Outline: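 Male Sprague-Dawley rat (180-220 g) cerebral cortex homogenized in 50 mM Tris-HCl pH 7.7, spun 50,000 g. [3H]-8-OH-DPAT 0.1 nM final, 30 min at 37 °C, GF/B filtration. Test compounds in ethanol or 5% DMSO, six concentrations in triplicate. IC50 by curve fitting, Ki by Cheng-Prusoff using Scatchard-derived KD.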

[4] = biological target: D(2) dopamine receptor (Rattus norvegicus, UniProt P61169); experiment: Displacement of [3H]spiperone from rat corpora striatum dopamine D2 receptor after 15 mins by liquid scintillation counting; conditions: read-out: Ki
Sequence of D(2) dopamine receptor (P61169 whole entry): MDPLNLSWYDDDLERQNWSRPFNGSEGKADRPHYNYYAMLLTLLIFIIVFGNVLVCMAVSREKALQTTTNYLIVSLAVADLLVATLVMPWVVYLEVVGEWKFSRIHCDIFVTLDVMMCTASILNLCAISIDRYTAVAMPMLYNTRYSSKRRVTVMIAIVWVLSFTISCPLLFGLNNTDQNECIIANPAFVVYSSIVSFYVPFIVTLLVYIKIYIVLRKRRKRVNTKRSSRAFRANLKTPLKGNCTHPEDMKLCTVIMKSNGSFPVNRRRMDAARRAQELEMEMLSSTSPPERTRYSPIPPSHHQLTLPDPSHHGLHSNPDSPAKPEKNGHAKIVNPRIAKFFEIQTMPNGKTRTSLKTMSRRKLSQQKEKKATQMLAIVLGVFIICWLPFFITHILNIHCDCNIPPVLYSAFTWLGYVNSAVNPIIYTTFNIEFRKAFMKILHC
Outline: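 Corpora striata membranes in Tris-HCl buffer containing NaCl, KCl, CaCl2, MgCl2, ascorbic acid and pargyline. [3H]spiperone 0.4 nM final, 3 mg fresh tissue, incubated 15 min at 37 °C. GF/B filtration, scintillation counting. Six concentrations in triplicate. IC50 converted to Ki via Cheng-Prusoff.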

| Compound | Ki ([1]; read-out: Ki) | Ki [2] | Ki [3] | Ki [4] | IC50 [2] | Ki [1] |
| --- | --- | --- | --- | --- | --- | --- |
| N#C/N=C(\NCCCN1CCN(c2ccccn2)CC1)c1ccccn1 | > 10000 nM | 1.12 nM | 30.6 nM | > 10000 nM |  |  |
| N#C/N=C(\NCCCN1CCN(c2cccc(C(F)(F)F)c2)CC1)c1ccccn1 | 1.81 nM | 0.000778 nM | 1.31 nM | 83.7 nM | 0.00105 nM |  |
| Cc1cccc(N2CCN(CCCN/C(=N\C#N)c3ccccn3)CC2)c1C | 29.7 nM | 0.867 nM | 30 nM | > 10000 nM |  |  |
| N#C/N=C(\NCCCN1CCN(c2ncccn2)CC1)c1ccccn1 | 22.5 nM | 0.0161 nM | 3080 nM | > 10000 nM | 0.0217 nM |  |
| CCOc1ccccc1N1CCN(CCCN/C(=N\C#N)c2ccccn2)CC1 |  | 2730 nM | 17.2 nM | > 10000 nM |  | Not Active |
| COc1ccccc1N1CCN(CCCN/C(=N\C#N)c2ccccn2)CC1 | 1.61 nM | 0.00157 nM | 4.68 nM | > 10000 nM | 0.00212 nM |  |
